Laboratory results reported in ChEMBL document CHEMBL1153828, “Structures of the tyrosine kinase domain of fibroblast growth factor receptor in complex with inhibitors” (Science, 1997).
Activity calls are given as the source filed them. No cut-off for these calls is given here.

Key:
[1] = molecular target: Epidermal growth factor receptor (Mus musculus) (UniProt Q01279); experiment: Inhibition of EGFR phosphorylation in mouse NIH/3T3 cells at 200 uM; format: cell-based; conditions: NIH3T3
[2] = molecular target: Insulin receptor (Mus musculus) (UniProt P15208); experiment: Inhibition of insulin receptor tyrosine phosphorylation in mouse NIH3T3 cells; format: cell-based
How it was run: (§1)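 Cells were preincubated with a range of inhibitor concentrations for 5 min at 37°C, then stimulated for 5 min at 37°C (unstimulated controls kept): PDGF 40 ng/ml for PDGFR, insulin 1 μg/ml for insulin receptor, EGF 100 ng/ml for EGFR. Lysates were immunoprecipitated with receptor-specific antibodies, run on SDS-PAGE and immunoblotted with anti-phosphotyrosine.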

[3] = molecular target: T1, Platelet-derived growth factor receptor (Mus musculus) (UniProt P05622+P26618); experiment: Inhibition of PDGFR tyrosine phosphorylation in mouse NIH3T3 cells; format: cell-based; how it was run: as §1
[4] = molecular target: T1, Platelet-derived growth factor receptor (Mus musculus); experiment: Inhibition of PDGFR in mouse NIH/3T3 cells assessed as inhibition of PDGF-stimulated tyrosine autophosphorylation by immunoblotting; format: cell-based; conditions: NIH3T3; how it was run: as §1
[5] = molecular target: Fibroblast growth factor receptor 1 (Homo sapiens, UniProt P11362); experiment: Inhibition of FGFR1K autophosphorylation activity assessed as [32P] incorporation
[6] = molecular target: T1, Platelet-derived growth factor receptor (Mus musculus); experiment: Inhibition of PDGFR in mouse NIH/3T3 cells assessed as PDGF-stimulated Erk2 activation by immunoblotting; format: cell-based; conditions: NIH3T3
[7] = molecular target: T1, Platelet-derived growth factor receptor (Mus musculus); experiment: Inhibition of PDGFR in mouse NIH/3T3 cells assessed as inhibition of PDGF-stimulated phospholipase C gamma phosphorylation by immunoblotting; format: cell-based; conditions: NIH3T3
How it was run: (§2)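 Cells were preincubated with a range of inhibitor concentrations for 5 min at 37°C, then stimulated for 5 min at 37°C: PDGF 40 ng/ml, insulin 1 μg/ml or EGF 100 ng/ml. Whole-lysate portions went directly to SDS-PAGE and anti-phosphotyrosine immunoblotting, and substrate phosphoproteins were located by position.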

[8] = molecular target: Fibroblast growth factor receptor 1 (Mus musculus, UniProt P16092); experiment: Inhibition of acidic FGF-stimulated FGFR1 tyrosine autophosphorylation in mouse NIH/3T3 cells by immunoblotting; format: cell-based, NIH3T3
[9] = molecular target: Insulin receptor (Mus musculus) (UniProt P15208); experiment: Inhibition of insulin-stimulated insulin receptor beta subunit autophosphorylation in mouse NIHIR cells; format: cell-based; how it was run: as §1
[10] = molecular target: Insulin receptor (Mus musculus) (UniProt P15208); experiment: Inhibition of insulin receptor in mouse NIHIR cells assessed as inhibition of insulin-stimulated IRS1 phosphorylation; format: cell-based; how it was run: as §2
[11] = tested on: NIH3T3; experiment: Growth inhibition of mouse NIH/3T3 cells assessed as inhibition of acidic FGF-stimulated [3H]thymidine incorporation; format: functional, cell-based
How it was run: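 NIH 3T3 cells, untreated or pretreated with inhibitor at 50 μM, were stimulated with aFGF and then labeled with [3H]thymidine. Thymidine incorporation was measured after 24 hours.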

[12] = molecular target: Epidermal growth factor receptor (Mus musculus) (UniProt Q01279); experiment: Inhibition of EGFR in mouse HER14 cells assessed as inhibition of EGF-stimulated Shc phosphorylation by immunoblotting; format: cell-based; how it was run: as §2
[13] = molecular target: Epidermal growth factor receptor (Mus musculus) (UniProt Q01279); experiment: Inhibition of EGFR in mouse HER14 cells assessed as inhibition of EGF-stimulated ERK2 activation by immunoblotting; format: cell-based
[14] = molecular target: Epidermal growth factor receptor (Mus musculus) (UniProt Q01279); experiment: Inhibition of EGF-stimulated EGFR phosphorylation in mouse HER14 cells by immunoblotting; format: cell-based; how it was run: as §1

Chain of Epidermal growth factor receptor (Mus musculus) (Q01279 whole entry): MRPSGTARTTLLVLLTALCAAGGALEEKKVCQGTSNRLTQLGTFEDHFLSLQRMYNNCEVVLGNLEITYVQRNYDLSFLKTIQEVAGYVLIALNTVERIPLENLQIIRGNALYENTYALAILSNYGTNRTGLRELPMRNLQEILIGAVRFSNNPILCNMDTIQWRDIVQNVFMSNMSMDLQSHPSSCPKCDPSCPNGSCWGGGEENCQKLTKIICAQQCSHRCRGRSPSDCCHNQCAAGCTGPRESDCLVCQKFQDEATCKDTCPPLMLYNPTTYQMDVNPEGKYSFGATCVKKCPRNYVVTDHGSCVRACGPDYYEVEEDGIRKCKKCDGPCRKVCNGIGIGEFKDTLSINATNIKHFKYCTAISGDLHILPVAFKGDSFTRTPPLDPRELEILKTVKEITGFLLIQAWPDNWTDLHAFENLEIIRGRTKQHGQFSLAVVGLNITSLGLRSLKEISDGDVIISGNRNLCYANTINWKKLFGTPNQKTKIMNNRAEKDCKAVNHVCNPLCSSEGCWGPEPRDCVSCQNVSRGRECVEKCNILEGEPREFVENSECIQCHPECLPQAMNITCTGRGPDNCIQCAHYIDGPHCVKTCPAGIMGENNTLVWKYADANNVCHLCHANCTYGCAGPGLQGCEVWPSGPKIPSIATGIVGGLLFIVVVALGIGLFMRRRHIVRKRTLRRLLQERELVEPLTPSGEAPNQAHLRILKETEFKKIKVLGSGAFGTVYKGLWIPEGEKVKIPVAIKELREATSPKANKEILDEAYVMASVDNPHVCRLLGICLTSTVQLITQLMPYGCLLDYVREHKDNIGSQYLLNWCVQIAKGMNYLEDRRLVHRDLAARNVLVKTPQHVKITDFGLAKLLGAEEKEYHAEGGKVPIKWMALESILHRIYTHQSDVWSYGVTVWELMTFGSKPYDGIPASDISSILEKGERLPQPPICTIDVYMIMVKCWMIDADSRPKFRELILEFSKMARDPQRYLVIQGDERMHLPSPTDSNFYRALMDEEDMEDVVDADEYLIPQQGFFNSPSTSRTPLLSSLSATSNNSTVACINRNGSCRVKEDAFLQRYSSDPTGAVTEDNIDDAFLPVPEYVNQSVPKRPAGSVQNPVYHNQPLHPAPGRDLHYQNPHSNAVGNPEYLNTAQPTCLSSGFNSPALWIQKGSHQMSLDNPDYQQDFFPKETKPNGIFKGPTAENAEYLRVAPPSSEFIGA
Chain of Insulin receptor (Mus musculus) (P15208 28-748 limits assumed): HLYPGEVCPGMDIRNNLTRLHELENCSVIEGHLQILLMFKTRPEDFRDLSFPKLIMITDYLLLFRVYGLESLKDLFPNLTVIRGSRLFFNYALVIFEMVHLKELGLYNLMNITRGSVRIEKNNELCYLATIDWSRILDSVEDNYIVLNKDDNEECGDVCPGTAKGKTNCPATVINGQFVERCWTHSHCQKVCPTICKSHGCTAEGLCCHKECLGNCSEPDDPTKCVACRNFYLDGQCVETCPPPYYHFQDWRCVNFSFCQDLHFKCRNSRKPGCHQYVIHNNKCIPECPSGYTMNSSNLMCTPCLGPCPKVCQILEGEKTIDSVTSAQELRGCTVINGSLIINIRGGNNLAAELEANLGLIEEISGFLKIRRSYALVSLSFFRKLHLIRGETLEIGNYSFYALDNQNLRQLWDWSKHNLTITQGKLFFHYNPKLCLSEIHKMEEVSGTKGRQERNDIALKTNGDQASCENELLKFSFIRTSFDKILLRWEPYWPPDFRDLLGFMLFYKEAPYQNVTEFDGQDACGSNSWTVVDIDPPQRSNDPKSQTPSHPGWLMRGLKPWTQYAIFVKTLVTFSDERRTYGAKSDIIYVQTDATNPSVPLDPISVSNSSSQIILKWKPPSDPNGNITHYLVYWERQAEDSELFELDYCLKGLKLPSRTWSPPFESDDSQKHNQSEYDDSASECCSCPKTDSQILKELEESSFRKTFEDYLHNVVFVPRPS
Chain of Insulin receptor (Mus musculus) (P15208 753-1372 limits assumed): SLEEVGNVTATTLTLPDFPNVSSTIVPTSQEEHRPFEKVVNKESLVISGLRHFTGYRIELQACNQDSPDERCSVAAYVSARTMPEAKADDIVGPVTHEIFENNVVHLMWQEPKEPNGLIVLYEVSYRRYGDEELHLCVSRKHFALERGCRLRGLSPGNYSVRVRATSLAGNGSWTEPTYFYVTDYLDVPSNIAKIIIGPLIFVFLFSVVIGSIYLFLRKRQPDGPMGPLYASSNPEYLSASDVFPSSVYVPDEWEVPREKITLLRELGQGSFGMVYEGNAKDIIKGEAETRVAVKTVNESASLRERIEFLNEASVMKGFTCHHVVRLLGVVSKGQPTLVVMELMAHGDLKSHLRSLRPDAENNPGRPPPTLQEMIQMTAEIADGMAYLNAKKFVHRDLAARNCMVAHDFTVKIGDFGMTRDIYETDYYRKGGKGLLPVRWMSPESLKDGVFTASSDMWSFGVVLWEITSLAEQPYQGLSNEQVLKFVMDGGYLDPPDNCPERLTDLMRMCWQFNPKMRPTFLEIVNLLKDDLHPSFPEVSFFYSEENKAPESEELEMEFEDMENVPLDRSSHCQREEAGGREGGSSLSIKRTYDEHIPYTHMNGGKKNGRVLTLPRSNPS
Chain of Fibroblast growth factor receptor 1 (Mus musculus, UniProt P16092) (P16092 whole entry): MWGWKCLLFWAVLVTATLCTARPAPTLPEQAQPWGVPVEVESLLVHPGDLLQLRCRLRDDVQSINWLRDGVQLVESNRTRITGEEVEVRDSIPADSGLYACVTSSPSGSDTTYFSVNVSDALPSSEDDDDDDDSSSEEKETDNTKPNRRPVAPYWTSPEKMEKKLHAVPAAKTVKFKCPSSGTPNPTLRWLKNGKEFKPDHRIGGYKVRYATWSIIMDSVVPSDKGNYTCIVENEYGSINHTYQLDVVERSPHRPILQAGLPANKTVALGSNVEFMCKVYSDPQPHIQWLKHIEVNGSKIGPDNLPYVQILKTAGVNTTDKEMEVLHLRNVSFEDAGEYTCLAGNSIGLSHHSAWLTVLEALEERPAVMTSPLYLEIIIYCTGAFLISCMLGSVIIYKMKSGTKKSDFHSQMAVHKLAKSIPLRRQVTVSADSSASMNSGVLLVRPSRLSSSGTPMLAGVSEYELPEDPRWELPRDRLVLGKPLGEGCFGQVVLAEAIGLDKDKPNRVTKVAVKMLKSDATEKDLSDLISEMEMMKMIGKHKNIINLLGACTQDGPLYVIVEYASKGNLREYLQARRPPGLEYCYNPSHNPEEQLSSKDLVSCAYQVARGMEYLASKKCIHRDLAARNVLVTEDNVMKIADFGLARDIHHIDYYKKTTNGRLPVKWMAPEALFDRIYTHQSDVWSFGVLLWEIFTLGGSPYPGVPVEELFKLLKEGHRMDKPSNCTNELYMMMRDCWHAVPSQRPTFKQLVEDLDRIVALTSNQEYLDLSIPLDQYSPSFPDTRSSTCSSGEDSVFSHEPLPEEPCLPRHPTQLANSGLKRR
Chain of Fibroblast growth factor receptor 1 (Homo sapiens, UniProt P11362) (P11362 whole entry): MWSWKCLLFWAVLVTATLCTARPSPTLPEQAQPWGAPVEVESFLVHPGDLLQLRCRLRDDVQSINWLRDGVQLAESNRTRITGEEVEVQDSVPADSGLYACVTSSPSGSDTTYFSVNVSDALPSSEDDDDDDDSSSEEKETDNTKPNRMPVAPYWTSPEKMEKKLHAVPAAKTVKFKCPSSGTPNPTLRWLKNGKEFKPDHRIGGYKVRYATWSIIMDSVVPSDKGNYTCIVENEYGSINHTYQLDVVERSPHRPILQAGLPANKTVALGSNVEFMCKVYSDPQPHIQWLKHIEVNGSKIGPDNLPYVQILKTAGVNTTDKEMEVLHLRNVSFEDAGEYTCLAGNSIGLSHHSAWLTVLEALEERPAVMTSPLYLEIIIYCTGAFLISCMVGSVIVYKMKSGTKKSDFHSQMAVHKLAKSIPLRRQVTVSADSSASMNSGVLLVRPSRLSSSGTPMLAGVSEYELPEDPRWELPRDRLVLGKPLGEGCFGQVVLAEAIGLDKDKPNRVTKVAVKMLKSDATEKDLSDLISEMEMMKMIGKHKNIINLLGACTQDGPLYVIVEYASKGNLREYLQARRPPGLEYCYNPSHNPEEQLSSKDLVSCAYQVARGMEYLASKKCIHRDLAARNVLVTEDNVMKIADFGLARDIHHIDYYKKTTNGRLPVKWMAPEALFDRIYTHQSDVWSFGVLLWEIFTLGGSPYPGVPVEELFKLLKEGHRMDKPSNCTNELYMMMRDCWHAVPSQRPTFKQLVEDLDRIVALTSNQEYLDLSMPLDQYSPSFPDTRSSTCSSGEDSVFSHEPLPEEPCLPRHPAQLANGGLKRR

| Activity [1] | Activity [2] | Activity [3] | Activity [4] | IC50 [5] | Activity [6] | Activity [7] | IC50 [8] | Activity [9] | Activity [10] | Activity [12] | Activity [13] | Activity [14] | Structure (SMILES) | Activity [11] |
| --- | --- | --- | --- | --- | --- | --- | --- | --- | --- | --- | --- | --- | --- | --- |
| inactive | Active | Active | Active | 10 µM | Active | Active | 20 µM | Active | Active | – | – | – | O=CN1CCN(c2ccc(/C=C3\C(=O)Nc4ccccc43)cc2)CC1 | Active |
| inactive | inactive | – | Active | 10 µM | Active | Active | 10 µM | Active | Active | Active | Active | Active | Cc1c[nH]c(/C=C2\C(=O)Nc3ccccc32)c1CCC(=O)O | Active |
